Laboratory results from PMC10405366 (Molecular pharmaceutics, 2023).

Legend:
[1] = test system: female athymic nude (nu/nu) mice; test: Tolerability study: serum chemistry; type: in vivo, mouse
Outline: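 Athymic nude mice (n = 5 per group) received test compound or the Tween80:Captex200:saline vehicle IP every 2 days for 14 days. About 2–4 h after the last dose, mice were killed with CO2 and blood was drawn by cardiac puncture. Complete blood counts and serum chemistry were run by a pathology core. Values are given as means ± SD, n = 3–5.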

[2] = Mouse pharmacokinetics, plasma LC-MS/MS; type: in vivo; details: female C57BL/6 mice
[3] = test system: MDA-MB-435; test: Cell viability assay; type: cell-based, human; details: MDA-MB-435
Outline: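 RPMI1640 (OVCAR3, OVCAR4, MDA-MB-435) or DMEM (OVCAR8, MDA-MB-231) was used, with 10% FBS and penicillin/streptomycin. Cells were STR-validated and kept below 20 passages. Cells were plated at 5000 per well overnight, then given test compound at final 0.95–250 nM (nine levels, 0.5% DMSO) for 72 h at 37 °C. Viability was read by CellTiter-Blue absorbance, and IC50 was taken relative to DMSO. Paclitaxel (0.39–100 nM) was the control, with three biological replicates.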

[4] = test system: OVCAR4; test: 2D foci assay; type: cell-based, human; details: OVCAR4, 50 nM for 8 h, two weeks colony formation, relative to vehicle
Outline: (§1)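 Cells were seeded at 200 per 60 mm dish and left to attach overnight. They were then exposed for 8 h to test compound (50 nM), DMSO vehicle or paclitaxel (10 nM). Medium was replaced and cells grew drug-free for about two weeks (15 days). Colonies were fixed in 4% paraformaldehyde, stained with 0.05% crystal violet, imaged and counted. There were three biological replicates, compared with vehicle by Dunnett's test.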

[5] = test system: OVCAR8; test: 2D foci assay; type: cell-based, human; details: OVCAR8, 50 nM for 8 h, two weeks colony formation, relative to vehicle
Outline: as §1

[6] = 0.10 mg/kg IP every 2 days, 14 days
[7] = 0.25 mg/kg IP every 2 days, 14 days
[8] = 0.50 mg/kg IP every 2 days, removed day 13
[9] = 1.00 mg/kg IP every 2 days, removed at 8 days

## CN1C(=O)[C@]23SS[C@@]1(C)C(=O)N2[C@H]1Nc2ccccc2[C@@]1([C@@]12c4ccccc4N[C@@H]1N1C(=O)[C@@]4(C)SS[C@]1(C(=O)N4C)[C@H]2O)[C@@H]3O [verticillin A]
[1]; [6]
  cholesterol: 144 ± 16 mg/dL
  creatine kinase: 241 ± 85 U/L
  creatinine: 0.56 ± 0.03 mg/dL
  globulin: 2.2 ± 0.4 g/dL
  glucose: 191 ± 42 mg/dL
  lipase: 43 ± 15 U/L
  phosphorous: 12.8 ± 1.1 mg/dL
  total bilirubin: 0.4 ± 0.1 mg/dL
  total protein: 5.6 ± 0.4 g/dL
  triglyceride: 202 ± 42 mg/dL
[1]; [7]
  ALP: 141 ± 14 U/L
  ALT: 46 ± 13 U/L
  AST: 112 ± 19 U/L
  BUN: 17 ± 4 mg/dL
  GGT: 3 ± 1 U/L
  albumin: 3.3 ± 0.2 g/dL
  amylase: 1189 ± 89 U/L
  calcium: 11.6 ± 0.5 mg/dL
  cholesterol: 141 ± 10 mg/dL
  creatine kinase: 237 ± 60 U/L
  creatinine: 0.21 ± 0.7 mg/dL
  globulin: 2.1 ± 0.3 g/dL
  glucose: 187 ± 33 mg/dL
  lipase: 71 ± 4 U/L
  phosphorous: 14.0 ± 1.0 mg/dL
  total bilirubin: 0.3 ± 0.0 mg/dL
  total protein: 5.5 ± 0.4 g/dL
  triglyceride: 236 ± 52 mg/dL
[1]; [8]
  ALP: 92 ± 19 U/L
  ALT: 55 ± 23 U/L
  AST: 201 ± 51 U/L
  BUN: 26 ± 3 mg/dL
  GGT: 7 ± 2 U/L
  albumin: 3.2 ± 0.2 g/dL
  amylase: 1397 ± 318 U/L
  calcium: 11.7 ± 0.4 mg/dL
  cholesterol: 124 ± 22 mg/dL
  creatine kinase: 302 ± 65 U/L
  creatinine: 0.36 ± 0.03 mg/dL
  globulin: 2.1 ± 0.2 g/dL
  glucose: 176 ± 19 mg/dL
  phosphorous: 16.4 ± 2.3 mg/dL
  total bilirubin: 0.4 ± 0.2 mg/dL
  total protein: 5.3 ± 0.3 g/dL
  triglyceride: 187 ± 139 mg/dL
[1]; [9]
  ALP: 70 ± 61 U/L
  ALT: 44 ± 8 U/L
  AST: 225 ± 68 U/L
  BUN: 25 ± 4 mg/dL
  GGT: 7 ± 3 U/L
  albumin: 2.1 ± 0.9 g/dL
  amylase: 1213 ± 149 U/L
  calcium: 11.4 ± 0.4 mg/dL
  cholesterol: 90 ± 26 mg/dL
  creatine kinase: 498 ± 184 U/L
  creatinine: 0.30 ± 0.12 mg/dL
  globulin: 2.9 ± 1.0 g/dL
  glucose: 116 ± 17 mg/dL
  lipase: 52 ± 22 U/L
  phosphorous: 10.6 ± 6.8 mg/dL
  total bilirubin: 0.3 ± 0.0 mg/dL
  total protein: 5.0 ± 0.4 g/dL
  triglyceride: 114 ± 20 mg/dL
[2]; IP 0.25 mg/kg, most results just above the lower limit
  plasma concentration: 1 to 1000 nM
[2]; IV 0.25 mg/kg, most results just above the lower limit
  plasma concentration: 1 to 1000 nM
[2]; oral gavage 2.5 mg/kg, linear range 1–1000 nM
  plasma concentration: BLOQ
[3]
  cytotoxic activity: pronounced cytotoxic activities
[4]
  foci formation: completely abrogated foci formation
[5]
  foci formation: completely abrogated foci formation
